# pEC50: −log10 of the molar value. Calls of active or inactive are those of the source. No cut-off for these calls is given here.
# Tests used:
# Pseudomonas aeruginosa = experiment: Antibacterial activity against Pseudomonas aeruginosa ATCC27853 assessed as bacterial growth inhibition incubated for overnight by CLSI-protocol based broth micro-dilution assay; assay type: functional, organism-based
# In short: (§1)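 Broth microdilution MIC in cation-adjusted Mueller-Hinton medium, following CLSI. Compound in 2-fold serial dilution; bacteria at a final 5 × 10^5 CFU/mL. Incubated overnight at 37 °C. MIC taken as the lowest concentration preventing visible growth.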
# Bacillus subtilis = experiment: Antibacterial activity against Bacillus subtilis 168 assessed as bacterial growth inhibition incubated for overnight by CLSI-protocol based broth micro-dilution assay; assay type: functional, organism-based; in short: as §1
# Enterococcus faecium [1] = experiment: Antibacterial activity against vancomycin-resistant Enterococcus faecium 6011 assessed as bacterial growth inhibition incubated for overnight by CLSI-protocol based broth micro-dilution assay; assay type: functional, organism-based
# In short: (§2)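 Broth microdilution per CLSI in cation-adjusted Mueller-Hinton medium (casein, beef extract, starch). Twofold serial compound dilutions were inoculated at a final 5 × 10^5 CFU/mL and incubated overnight at 37 °C. MIC was the lowest concentration with no visible growth.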
# Neisseria gonorrhoeae [2] = experiment: Antibacterial activity against Neisseria gonorrhoeae S1441 assessed as bacterial growth inhibition incubated for overnight by CLSI-protocol based broth micro-dilution assay; assay type: functional, organism-based
# In short: (§3)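 Neisseria MIC by CLSI broth microdilution in cation-adjusted Mueller-Hinton medium supplemented with 2.5% fetal bovine serum. Compound in 2-fold serial dilution; final inoculum 5 × 10^5 CFU/mL. Incubated overnight at 37 °C. MIC is the lowest concentration with no visible growth.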
# [3] = test system: Severe acute respiratory syndrome coronavirus 2; experiment: Inhibition of SARS CoV-2 MPro using Boc-Abu-Tle-Leu-Gln-AMC as substrate incubated for 10 mins
# In short: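 Purified SARS-CoV-2 main protease (cysteine protease) was assayed with a fluorogenic peptide substrate. AMC release was followed continuously over 10 min.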
# Klebsiella aerogenes = experiment: Antibacterial activity against Enterobacter aerogenes ATCC13048 assessed as bacterial growth inhibition incubated for overnight by CLSI-protocol based broth micro-dilution assay; assay type: functional, organism-based; in short: as §1
# Enterococcus faecalis = experiment: Antibacterial activity against Enterococcus faecalis ATCC29212 assessed as bacterial growth inhibition incubated for overnight by CLSI-protocol based broth micro-dilution assay; assay type: functional, organism-based; in short: as §1
# Enterococcus faecium [4] = experiment: Antibacterial activity against vancomycin-resistant Enterococcus faecium BM4147 assessed as bacterial growth inhibition incubated for overnight by CLSI-protocol based broth micro-dilution assay; assay type: functional, organism-based; in short: as §2
# Candida albicans [5] = experiment: Antifungal activity against Candida albicans Tu03 assessed as inhibition of fungal growth incubated for 48 hrs by TECAN M200 microtiter plate reader analysis; assay type: functional, organism-based
# In short: (§4)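 EUCAST broth microdilution with direct colony suspension inoculum of 0.5–2.5 × 10^5 CFU/mL, using clinical Candida isolates. Medium was MOPS-buffered RPMI 1640 with glucose to a final 2%, pH 7.0. Plates incubated 48 h at 37 °C, then read at 530 nm to give MIC.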
# Neisseria gonorrhoeae [6] = experiment: Antibacterial activity against Neisseria gonorrhoeae ATCC19424 assessed as bacterial growth inhibition incubated for overnight by CLSI-protocol based broth micro-dilution assay; assay type: functional, organism-based; in short: as §3
# Escherichia coli [7] = experiment: Antibacterial activity against Escherichia coli ATCC25922 assessed as bacterial growth inhibition incubated for overnight by CLSI-protocol based broth micro-dilution assay; assay type: functional, organism-based; in short: as §1
# HeLa = experiment: Cytotoxicity against human HeLa cells measured after 24 hrs by resazurin staining based analysis; assay type: functional, cell-based
# In short: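 HeLa cells in RPMI with 10% FBS were seeded at 1 × 10^4 per well onto 2-fold compound dilutions, run in duplicate. Incubation was 24 h at 37 °C, 5% CO2. Resazurin was then added (200 μM final) and incubated overnight. Resorufin fluorescence (ex 560/em 600 nm) was read relative to untreated control.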
# Escherichia coli [8] = experiment: Antibacterial activity against Escherichia coli C600 harboring Tn10 deltalpxC deltatolC mutant assessed as bacterial growth inhibition incubated for overnight by CLSI-protocol based broth micro-dilution assay; assay type: functional, organism-based; in short: as §2
# Candida tropicalis = experiment: Antifungal activity against Candida tropicalis Tu05 assessed as inhibition of fungal growth incubated for 48 hrs by TECAN M200 microtiter plate reader analysis; assay type: functional, organism-based; in short: as §4
# Enterococcus faecium [9] = experiment: Antibacterial activity against Enterococcus faecium K209.5 assessed as bacterial growth inhibition incubated for overnight by CLSI-protocol based broth micro-dilution assay; assay type: functional, organism-based; in short: as §1
# Klebsiella pneumoniae = experiment: Antibacterial activity against Klebsiella pneumoniae ATCC12657 assessed as bacterial growth inhibition incubated for overnight by CLSI-protocol based broth micro-dilution assay; assay type: functional, organism-based; in short: as §1
# Caco-2 [10] = experiment: Cytotoxicity against human Caco-2 cells assessed as cell count up to 10 uM by Hoechst dye based analysis; assay type: toxicity; conditions: caco-2, 10 µM
# Candida albicans [11] = experiment: Antifungal activity against Candida albicans Tu01 assessed as inhibition of fungal growth incubated for 48 hrs by TECAN M200 microtiter plate reader analysis; assay type: functional, organism-based; in short: as §4
# Caco-2 [12] = experiment: Cytotoxicity against human Caco-2 cells assessed as cell count up to 10 uM measured after 48 hrs by Hoechst dye based analysis; assay type: toxicity; conditions: caco-2, 48 h
# Acinetobacter baumannii = experiment: Antibacterial activity against Acinetobacter baumannii 09987 assessed as bacterial growth inhibition incubated for overnight by CLSI-protocol based broth micro-dilution assay; assay type: functional, organism-based; in short: as §1
# Nakaseomyces glabratus = experiment: Antifungal activity against Candida glabrata Tu04 assessed as inhibition of fungal growth incubated for 48 hrs by TECAN M200 microtiter plate reader analysis; assay type: functional, organism-based; in short: as §4
# Enterococcus faecium [13] = experiment: Antibacterial activity against Enterococcus faecium 115.2 assessed as bacterial growth inhibition incubated for overnight by CLSI-protocol based broth micro-dilution assay; assay type: functional, organism-based; in short: as §1
# [14] = molecular target: Procathepsin L (Homo sapiens) (UniProt P07711); experiment: Inhibition of human Cathepsin L using Z-Phe-Arg-pNA as substrate incubated for 60 mins
# Sequence of Procathepsin L (Homo sapiens) (P07711 114-333 limits assumed): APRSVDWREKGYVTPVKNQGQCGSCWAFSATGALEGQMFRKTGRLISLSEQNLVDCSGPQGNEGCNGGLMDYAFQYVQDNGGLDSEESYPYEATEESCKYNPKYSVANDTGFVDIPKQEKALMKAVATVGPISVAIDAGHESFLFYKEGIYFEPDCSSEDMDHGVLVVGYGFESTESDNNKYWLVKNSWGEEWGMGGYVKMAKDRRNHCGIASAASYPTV
# Candida albicans [15] = experiment: Antifungal activity against Candida albicans Tu02 assessed as inhibition of fungal growth incubated for 48 hrs by TECAN M200 microtiter plate reader analysis; assay type: functional, organism-based; in short: as §4
# Staphylococcus aureus = experiment: Antibacterial activity against Staphylococcus aureus ATCC29213 assessed as bacterial growth inhibition incubated for overnight by CLSI-protocol based broth micro-dilution assay; assay type: functional, organism-based; in short: as §1
# Enterococcus faecium [16] = experiment: Antibacterial activity against Enterococcus faecium BM4147-1 assessed as bacterial growth inhibition incubated for overnight by CLSI-protocol based broth micro-dilution assay; assay type: functional, organism-based; in short: as §1
# Enterococcus faecium [17] = experiment: Antibacterial activity against vancomycin-resistant Enterococcus faecium U200 assessed as bacterial growth inhibition incubated for overnight by CLSI-protocol based broth micro-dilution assay; assay type: functional, organism-based; in short: as §2
# Candida albicans [18] = experiment: Antifungal activity against Candida albicans ATCC90028 assessed as inhibition of fungal growth incubated for 48 hrs by TECAN M200 microtiter plate reader analysis; assay type: functional, organism-based; in short: as §4
# Homo sapiens = species: Homo sapiens; experiment: Inhibition of human leukocyte elastase using MeoSuc-Ala-Ala-Pro-Val-AMC as substrate incubated for 10 mins
# SARS-CoV-2 [19] = experiment: Antiviral activity against SARS-CoV-2 expressing mNeonGreen infected in Caco-2 cells at 0.26 MOI assessed as reduction in infection rate for 48 hrs post infection by Hoechst dye based analysis; assay type: functional, organism-based; conditions: Severe acute respiratory syndrome coronavirus 2, Caco-2, 48 h
# SARS-CoV-2 [20] = experiment: Antiviral activity against SARS-CoV-2 expressing mNeonGreen infected in human Caco-2 cells at 0.26 MOI assessed as reduction in infection rate at 5 to 10 uM pre-treated with compound for 2.5 hrs followed by viral infection and measured after 48 hrs by Hoechst dye based analysis relative to control; assay type: functional, Severe acute respiratory syndrome coronavirus 2; parameters: scale not given: the % may be the effect or the level left; conditions: dose 5-10 µM, time 50.5 hrs
# [21] = Cytotoxicity against human Caco-2 cells assessed as cell count for 48 hrs by Hoechst dye based analysis; assay type: toxicity
# SARS-CoV-2 [22] = experiment: Antiviral activity against SARS-CoV-2 expressing mNeonGreen infected in human Caco-2 cells at 0.26 MOI assessed as reduction in infection rate at 2.5 to 10 uM for 48 hrs post infection by Hoechst dye based analysis relative to control; assay type: functional, Severe acute respiratory syndrome coronavirus 2; parameters: scale not given: the % may be the effect or the level left; conditions: dose 2.5-10 µM
compound,measurement,setting,value
CCCCCCC[C@@H](O)CC(=O)N[C@@H](CC(C)C)C(=O)N[C@@H](CCC(N)=O)C(=O)O,Activity,Pseudomonas aeruginosa,inactive
same,Activity,Bacillus subtilis,inactive
same,Activity,Enterococcus faecium [1],inactive
same,Activity,Neisseria gonorrhoeae [2],inactive
same,inhibition,[3],inactive
same,Activity,Klebsiella aerogenes,inactive
same,Activity,Enterococcus faecalis,inactive
same,Activity,Enterococcus faecium [4],inactive
same,Activity,Candida albicans [5],inactive
same,Activity,Neisseria gonorrhoeae [6],inactive
same,Activity,Escherichia coli [7],inactive
same,Activity,HeLa,inactive
same,Activity,Escherichia coli [8],inactive
same,Activity,Candida tropicalis,inactive
same,Activity,Enterococcus faecium [9],inactive
same,Activity,Klebsiella pneumoniae,inactive
same,Activity,Caco-2 [10],Toxic
same,Activity,Candida albicans [11],inactive
same,Activity,Caco-2 [12],Toxic
same,Activity,Acinetobacter baumannii,inactive
same,Activity,Nakaseomyces glabratus,inactive
same,Activity,Enterococcus faecium [13],inactive
same,inhibition,[14],inactive
same,Activity,Candida albicans [15],inactive
same,Activity,Staphylococcus aureus,inactive
same,Activity,Enterococcus faecium [16],inactive
same,Activity,Enterococcus faecium [17],inactive
same,Activity,Candida albicans [18],inactive
same,inhibition,Homo sapiens,inactive
CCCCCCC[C@@H](O)CC(=O)N[C@@H](CC(C)C)C(=O)N[C@H](CCC(N)=O)C(=O)N[C@H]1C(=O)N[C@H](C(C)C)C(=O)N[C@H](CC(C)C)C(=O)N[C@H](CO)C(=O)N[C@@H](CC(C)C)C(=O)N[C@H](CO)C(=O)N[C@@H]([C@@H](C)CC)C(=O)O[C@@H]1C,pEC50,SARS-CoV-2 [19],5.48
same,Activity,SARS-CoV-2 [20],85%
same,CC50 at 48 h,[21],> 20 µM
same,Activity,Caco-2 [10],Non-toxic
same,Activity,Caco-2 [12],Non-toxic
same,Activity,SARS-CoV-2 [22],60%

# From ChEMBL document CHEMBL6182897, “Salamandamide Lipodipeptides Are Biosynthetic Intermediate Shunt Products of the Nonamodular Nonribosomal Peptide Assembly Lines of the Viscosin Family” (J Nat Prod, 2025)
